Assay results from ChEMBL document CHEMBL1140966, “Syntheses and evaluation of 3-(3-bromo phenyl)-5-phenyl-1-(thiazolo [4,5-b] quinoxaline-2-yl)-2-pyrazoline derivatives” (Eur J Med Chem, 2008).

What was measured:
Entamoeba histolytica = assay: Antiamoebic activity against Entamoeba histolytica HMI:IMSS after 72 hrs by microdilution method; format: functional, organism-based
In short: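 E. histolytica HMI:IMSS trophozoites grown in TYIS-33 medium. Compounds dissolved in DMSO, made up to 1 mg/ml with medium, then twofold serial dilutions in 96-well plates. 1.7 × 10⁴ viable organisms/well; plates gassed with nitrogen for 10 min, 37 °C for 72 h. Cells methanol-fixed and eosin-stained, dye released with 0.1 N NaOH, OD read at 490 nm. IC50 taken from linear regression of % inhibition vs log dose.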

[1] = Safety index, ratio of IC50 for human kidney epithelial cells to IC50 for Entamoeba histolytica HMI:IMSS; format: toxicity, cell-based, Epithelial cell; conditions: read-out: Ratio IC50
In short: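 Ratio computed as toxicity IC50 in human kidney epithelial cells (concentration killing 50% of cells, MTT) over protozoal IC50 against E. histolytica (concentration killing 50% of amoebae).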

[2] = Cytotoxicity against human kidney epithelial cells after 44 hrs by MTT assay; format: cell-based; conditions: Epithelial cell
In short: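 Transformed human kidney epithelial (Graham) cells kept at 37 °C in 5% CO2. Trypsinized cells adjusted to 0.5 million cells/mL and plated with compound. After 44 h, 2 mM MTT added for a further 4 h, then DMSO added to dissolve formazan. Absorbance read at 540 nm with 690 nm reference; % viability calculated against controls.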

IC50 (Entamoeba histolytica) [nM]	SMILES	selectivity ratio [1]	IC50 [2] [µM]
2610	CCc1ccccc1C1CC(c2cccc(Br)c2)=NN1C(N)=S (centres undefined)		
560	NC(=S)N1N=C(c2cccc(Br)c2)CC1c1cccc(Cl)c1Cl (centres undefined)		
2490	CCc1ccccc1C1CC(c2cccc(Br)c2)=NN1c1nc2nc3ccccc3nc2s1 (centres undefined)	> 24.1	> 60
1870	CC(C)c1ccccc1C1CC(c2cccc(Br)c2)=NN1c1nc2nc3ccccc3nc2s1 (centres undefined)	> 32.1	> 60
700	Clc1cccc(C2CC(c3cccc(Br)c3)=NN2c2nc3nc4ccccc4nc3s2)c1Cl (centres undefined)	> 85.7	> 60
1800	Cc1cc(C)c(/C=C/C(=O)c2cccc(Br)c2)c(C)c1		
2490	Cc1ccc(/C=C/C(=O)c2cccc(Br)c2)cc1		
2230	O=C(/C=C/c1ccccc1Cl)c1cccc(Br)c1		
140	Brc1cccc(C2=NN(c3nc4nc5ccccc5nc4s3)C(c3ccccc3)C2)c1 (centres undefined)	> 428	> 60
80	Brc1cccc(C2=NN(c3nc4nc5ccccc5nc4s3)C(c3c[nH]c4ccccc34)C2)c1 (centres undefined)	> 750	> 60
1920	CC(C)c1ccccc1/C=C/C(=O)c1cccc(Br)c1		
1110	O=C(/C=C/c1ccc(Cl)cc1Cl)c1cccc(Br)c1		
190	NC(=S)N1N=C(c2cccc(Br)c2)CC1c1ccccc1 (centres undefined)		
4380	Cc1ccc(C2CC(c3cccc(Br)c3)=NN2C(N)=S)cc1 (centres undefined)		
1710	Cc1cc(C)c(C2CC(c3cccc(Br)c3)=NN2C(N)=S)c(C)c1 (centres undefined)		
100	Cc1ccc(C2CC(c3cccc(Br)c3)=NN2c2nc3nc4ccccc4nc3s2)cc1 (centres undefined)	> 600	> 60
1290	Cc1cc(C)c(C2CC(c3cccc(Br)c3)=NN2c2nc3nc4ccccc4nc3s2)c(C)c1 (centres undefined)	> 46.5	> 60
680	Clc1ccccc1C1CC(c2cccc(Br)c2)=NN1c1nc2nc3ccccc3nc2s1 (centres undefined)	> 88.2	> 60
1900	NC(=S)N1N=C(c2cccc(Br)c2)CC1c1ccccc1Cl (centres undefined)		
2280	NC(=S)N1N=C(c2cccc(Br)c2)CC1c1c[nH]c2ccccc12 (centres undefined)		
2340	CC(C)c1ccccc1C1CC(c2cccc(Br)c2)=NN1C(N)=S (centres undefined)		
	Cc1ncc([N+](=O)[O-])n1CCO [METRONIDAZOLE]	> 55.5	> 100
